# Experimental data from different studies.
# Protocols differ between the studies behind these lines.
Compound,tested on,test,test system,setting,quantity,result
CNS(=O)(=O)c1ccc(Nc2ncc3cc(Cl)c(=O)n(C4CCCC4)c3n2)c(C)c1,,,"rat, plasma","oral, 10 mg/kg",bioavailability,3%
CC(=O)Nc1ccc(O)cc1,THLE-2,"cell growth or viability, MTT",,"100 µM, 72 h",viability,29.1%
NCc1cc2c(cc1F)C(=O)N(C1CCC(=O)NC1=O)C2 (centres unmarked),,,"male cynomolgus monkey, plasma","oral, 0.3 mg/kg",half-life,2.2 h
CC[C@H](C)[C@H](NC(=O)[C@@H]1CCCN1C(=O)CNC(=O)[C@H](Cc1ccccc1)NC(=O)[C@H](CC(N)=O)NC(=O)[C@H](CC(N)=O)NC(=O)[C@H](CO)NC(=O)[C@H](CO)NC(=O)[C@H](Cc1c[nH]cn1)NC(=O)[C@H](CCCNC(=N)N)NC(=O)[C@H](CC(C)C)NC(=O)[C@H](Cc1ccccc1)NC(=O)[C@H](CCC(=O)O)NC(=O)[C@H](C)NC(=O)[C@H](CC(C)C)NC(=O)[C@H](CCCNC(=N)N)NC(=O)[C@H](CCC(N)=O)NC(=O)[C@@H](NC(=O)[C@H](C)NC(=O)[C@@H]1CSSC[C@H](NC(=O)[C@H](CCCCN)NC(=O)CC[C@H](NC(=O)CCCCCCCCCCCCCCCCCCC(=O)O)C(=O)O)C(=O)N[C@@H](CC(N)=O)C(=O)N[C@@H]([C@@H](C)O)C(=O)N[C@@H](C)C(=O)N[C@@H]([C@@H](C)O)C(=O)N1)[C@@H](C)O)C(=O)N[C@@H](CC(C)C)C(=O)N1CCC[C@H]1C(=O)N1CCC[C@H]1C(=O)N[C@H](C(=O)N[C@@H](CC(N)=O)C(=O)N[C@H](C(=O)NCC(=O)N[C@@H](CO)C(=O)N[C@@H](CC(N)=O)C(=O)N[C@H](C(=O)N1CCC[C@H]1C(N)=O)[C@@H](C)O)C(C)C)[C@@H](C)O,,,"cynomolgus monkey, plasma","subcutaneous, 20 nmol/kg, single dose",half-life,62 h
COc1nc(-c2cccc(-c3ccccc3)c2C)ccc1CNCCNC(=O)CCCCCCCCCCC(=O)N1CCN(CCNC(=O)c2cc3c(=O)n4cccc(C)c4nc3n(CCc3cccs3)c2=N)CC1,,,"male Sprague-Dawley rat, plasma","intraperitoneal, 4 mg/kg",Cmax,300 ng/mL
Cc1c(C)c2c(c(C)c1O)CCC(C)(COc1ccc(CC3SC(=O)NC3=O)cc1)O2 (centres unmarked),THLE-2,"cell growth or viability, MTT",,"100 µM, 72 h",viability,9%
C[C@]1(O)CCCN(c2nc(Nc3ccc(S(=O)(=O)N[C@H]4CC[C@H](CN5CCN(c6ccc(C7CCC(=O)NC7=O)c(F)c6)CC5)CC4)cc3F)ncc2C(F)(F)F)C1 (some centres unmarked),,,"rat, plasma","oral, 10 mg/kg",bioavailability,24%
C[C@H]1Oc2cc(cnc2N)-c2c(nn(C)c2C#N)CN(C)C(=O)c2ccc(F)cc21,,,"male Sprague-Dawley rat, plasma","oral, 50 mg/kg, single dose",Cmax,2480 ng/mL
